The species named for experiment [1] is Rattus norvegicus. The experiment is described as follows: Agonist activity at AMPA receptor in rat purkinje neurons assessed as potentiation of glutamate-induced transmembrane current at 30 uM by patch-clamp technique relative to kainate. Type of experiment: functional. In outline:
(§1)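 Whole-cell patch-clamp on Purkinje neurons freshly dissociated from cerebellum of 14-18 day old rats. Slices were incubated 1 h in saline, then treated with Pronase and collagenase at 34 °C under O2 and triturated. Extracellular saline was HEPES-buffered, pH 7.32, with KCl/EGTA/ATP pipette solution. Agonist (kainate or glutamate) was applied with or without compound by fast perfusion. Potentiation was taken relative to the agonist-alone current.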
For orientation: Patch clamp records ionic current or voltage across a cell membrane.

For experiment [2], the species on record is Rattus norvegicus. The experiment in a line: Agonist activity at AMPA receptor in rat purkinje neurons assessed as potentiation of kainate-induced transmembrane current at 30 uM by patch-clamp technique relative to kainate. Type of experiment: functional. The method, boiled down: as §1
Experiment [3] is filed under the species Rattus norvegicus. The experiment in a line: Agonist activity at AMPA receptor in rat purkinje neurons assessed as potentiation of 1000 uM kainate-induced transmembrane current at 30 uM by patch-clamp technique relative to kainate. The class given is functional. In outline: as §1
For experiment [4], the species on record is Rattus norvegicus. The experiment in a line: Agonist activity at AMPA receptor in rat purkinje neurons assessed as potentiation of 4000 uM kainate-induced transmembrane current at 30 uM by patch-clamp technique relative to kainate. Type of experiment: functional. In outline: as §1
For experiment [5], the target named is T1, Glutamate NMDA receptor (Rattus norvegicus) (UniProt P35439+Q00959+Q00960+Q00961+Q62645+Q8VHN2+Q9R1M7). The experiment is described as follows: Antagonist activity at NMDA receptor in rat cerebral cortex neurons assessed as 50 uM NMDA-induced current at 0.5 uM relative to control. The class given is functional, tissue-based. Also noted: scale not given: the % may be the effect or the level left. In outline: (§2)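 Whole-cell currents were evoked by NMDA (50, 100, 5000 or 10000 µM) in a heterogeneous primary culture of rat cerebral cortex neurons. Compound was tested at 0.5-30 µM. Current amplitude was expressed as percent of the NMDA-alone control.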

In experiment [6] the target is T1, Glutamate NMDA receptor (Rattus norvegicus). The experiment is described as follows: Antagonist activity at NMDA receptor in rat cerebral cortex neurons assessed as 50 uM NMDA-induced current at 2 uM relative to control. On the set-up: scale not given: the % may be the effect or the level left. The class given is functional, tissue-based. In outline:
as §2

Experiment [7] has the same target. The experiment in a line: Antagonist activity at NMDA receptor in rat cerebral cortex neurons assessed as 50 uM NMDA-induced current at 5 uM relative to control. Type of experiment: functional, tissue-based. On the set-up: scale not given: the % may be the effect or the level left. The method, boiled down: as §2
Experiment [8] has the same target. The experiment in a line: Antagonist activity at NMDA receptor in rat cerebral cortex neurons assessed as 50 uM NMDA-induced current at 10 uM relative to control. Also noted: scale not given: the % may be the effect or the level left. The class given is functional, tissue-based. In outline: as §2
Experiment [9] has the same target. The experiment is described as follows: Antagonist activity at NMDA receptor in rat cerebral cortex neurons assessed as 50 uM NMDA-induced current at 30 uM relative to control. On the set-up: scale not given: the % may be the effect or the level left. Type of experiment: functional, tissue-based. The method, boiled down: as §2
Experiment [10] has the same target. The experiment in a line: Antagonist activity at NMDA receptor in rat cerebral cortex neurons assessed as 100 uM NMDA-induced current at 0.5 uM relative to control. Type of experiment: functional, tissue-based. Also noted: scale not given: the % may be the effect or the level left. In outline: as §2
Experiment [11] has the same target. The experiment is described as follows: Antagonist activity at NMDA receptor in rat cerebral cortex neurons assessed as 100 uM NMDA-induced current at 1 uM relative to control. Type of experiment: functional, tissue-based. Also noted: scale not given: the % may be the effect or the level left. In outline: as §2
Experiment [12] shares this target. The experiment in a line: Antagonist activity at NMDA receptor in rat cerebral cortex neurons assessed as 100 uM NMDA-induced current at 2 uM relative to control. Type of experiment: functional, tissue-based. Also noted: scale not given: the % may be the effect or the level left. In outline: as §2
Experiment [13] has the same target. The experiment in a line: Antagonist activity at NMDA receptor in rat cerebral cortex neurons assessed as 100 uM NMDA-induced current at 5 uM relative to control. The class given is functional, tissue-based. On the set-up: scale not given: the % may be the effect or the level left. The method, boiled down:
as §2

Experiment [14] shares this target. The experiment in a line: Antagonist activity at NMDA receptor in rat cerebral cortex neurons assessed as 100 uM NMDA-induced current at 10 uM relative to control. The class given is functional, tissue-based. Also noted: scale not given: the % may be the effect or the level left. The method, boiled down: as §2
Experiment [15] has the same target. The experiment in a line: Antagonist activity at NMDA receptor in rat cerebral cortex neurons assessed as 100 uM NMDA-induced current at 30 uM relative to control. Type of experiment: functional, tissue-based. On the set-up: scale not given: the % may be the effect or the level left. The method, boiled down:
as §2

Experiment [16] has the same target. The experiment in a line: Antagonist activity at NMDA receptor in rat cerebral cortex neurons assessed as 5000 uM NMDA-induced current at 0.5 uM relative to control. Type of experiment: functional, tissue-based. On the set-up: scale not given: the % may be the effect or the level left. The method, boiled down:
as §2

Experiment [17] has the same target. The experiment is described as follows: Antagonist activity at NMDA receptor in rat cerebral cortex neurons assessed as 5000 uM NMDA-induced current at 1 uM relative to control. The class given is functional, tissue-based. Also noted: scale not given: the % may be the effect or the level left. In outline: as §2
The target is the same in experiment [18]. The experiment in a line: Antagonist activity at NMDA receptor in rat cerebral cortex neurons assessed as 5000 uM NMDA-induced current at 2 uM relative to control. Type of experiment: functional, tissue-based. Also noted: scale not given: the % may be the effect or the level left. The method, boiled down:
as §2

Experiment [19] has the same target. The experiment is described as follows: Antagonist activity at NMDA receptor in rat cerebral cortex neurons assessed as 5000 uM NMDA-induced current at 5 uM relative to control. Type of experiment: functional, tissue-based. On the set-up: scale not given: the % may be the effect or the level left. The method, boiled down: as §2
Experiment [20] has the same target. The experiment in a line: Antagonist activity at NMDA receptor in rat cerebral cortex neurons assessed as 5000 uM NMDA-induced current at 10 uM relative to control. The class given is functional, tissue-based. Also noted: scale not given: the % may be the effect or the level left. The method, boiled down:
as §2

The target is the same in experiment [21]. The experiment in a line: Antagonist activity at NMDA receptor in rat cerebral cortex neurons assessed as 5000 uM NMDA-induced current at 30 uM relative to control. Type of experiment: functional, tissue-based. Also noted: scale not given: the % may be the effect or the level left. In outline: as §2
Experiment [22] is filed under the species Rattus norvegicus. The experiment in a line: Agonist activity at AMPA receptor in rat purkinje neurons assessed as increase in potentiation of kainate-induced transmembrane current at 30 uM by patch-clamp technique relative to S-ethyl-N-allyl-N',N'-dibenzylisothiourea hydroiodide. The class given is functional.
Experiment [23] addresses T1, Glutamate NMDA receptor (Rattus norvegicus). The experiment is described as follows: Antagonist activity at NMDA receptor in rat cerebral cortex neurons assessed as 10000 uM NMDA-induced current at 0.5 uM relative to control. Type of experiment: functional, tissue-based. On the set-up: scale not given: the % may be the effect or the level left. The method, boiled down:
as §2

Experiment [24] shares this target. The experiment is described as follows: Antagonist activity at NMDA receptor in rat cerebral cortex neurons assessed as 10000 uM NMDA-induced current at 1 uM relative to control. Type of experiment: functional, tissue-based. Also noted: scale not given: the % may be the effect or the level left. The method, boiled down:
as §2

Experiment [25] shares this target. The experiment is described as follows: Antagonist activity at NMDA receptor in rat cerebral cortex neurons assessed as 10000 uM NMDA-induced current at 2 uM relative to control. The class given is functional, tissue-based. Also noted: scale not given: the % may be the effect or the level left. The method, boiled down:
as §2

Experiment [26] has the same target. The experiment is described as follows: Antagonist activity at NMDA receptor in rat cerebral cortex neurons assessed as 10000 uM NMDA-induced current at 5 uM relative to control. The class given is functional, tissue-based. On the set-up: scale not given: the % may be the effect or the level left. In outline: as §2
Experiment [27] shares this target. The experiment in a line: Antagonist activity at NMDA receptor in rat cerebral cortex neurons assessed as 10000 uM NMDA-induced current at 10 uM relative to control. Type of experiment: functional, tissue-based. On the set-up: scale not given: the % may be the effect or the level left. In outline:
as §2

For experiment [28] the target is unchanged. The experiment in a line: Antagonist activity at NMDA receptor in rat cerebral cortex neurons assessed as 10000 uM NMDA-induced current at 30 uM relative to control. Also noted: scale not given: the % may be the effect or the level left. The class given is functional, tissue-based. The method, boiled down: as §2
The species named for experiment [29] is Rattus norvegicus. The experiment is described as follows: Agonist activity at AMPA receptor in rat purkinje neurons assessed as potentiation of 500 uM kainate-induced transmembrane current at 50 uM relative to kainate. The class given is functional. In outline: as §1
The species entered for experiment [30] is Rattus norvegicus. The experiment is described as follows: Agonist activity at AMPA receptor in rat purkinje neurons assessed as potentiation of 500 uM glutamate-induced transmembrane current at 30 uM relative to glutamate. Type of experiment: functional. The method, boiled down: as §1
The target of experiment [31] is T1, Glutamate NMDA receptor (Rattus norvegicus). The experiment is described as follows: Antagonist activity at NMDA receptor in rat cerebral cortex neurons assessed as 50 uM NMDA-induced current at 1 uM relative to control. On the set-up: scale not given: the % may be the effect or the level left. Type of experiment: functional. The method, boiled down: as §2

Activity calls are given as the source filed them. The rule behind the calls is not given here.

Take `C=CC/N=C(\SCC)N(Cc1ccccc1)Cc1ccccc1`: the outcome in experiment [1], in experiment [2] and in experiment [29] was Active. The Activity stood at 290% in experiment [3]; 132% in experiment [4]; 98% in experiment [5]; 48% in [6]; 34% in [7]; 31% in experiment [8]. For the same compound, the Activity in experiment [9] was found to be 11%; in [10], 99%; in experiment [11], 48%; in experiment [12], 55%; in experiment [13], 35%; in experiment [14], 23%. Besides, the Activity in [15] was found to be 8%; in [16] it was 59%; in experiment [17], 35%; in experiment [18], 36%; in experiment [19], 20%; in experiment [20], 14%. Also, the Activity in [21] is 4%; in experiment [22], 5%; in experiment [23], 45%; in [24], 35%; in experiment [25], 26%; in experiment [26] it was 16%. In addition, the Activity was determined as 10% in experiment [27], 3% in experiment [28] and 68% in experiment [31]. For the same compound, in experiment [30], the fold change (FC) is 26.9.

Turning to `NS(=O)(=O)c1cc2c(cc1Cl)NC(C1CC3C=CC1C3)NS2(=O)=O` (configuration not stated), the result in experiment [1], in experiment [2] and in experiment [29] was Active. Besides, the results for the Activity in experiment [3] and in experiment [4] were 150% and 60%, respectively. Besides, the fold change (FC) in experiment [30] was determined as 7.

The record behind these values is ChEMBL document CHEMBL1153824, “Novel isothiourea derivatives as potent neuroprotectors and cognition enhancers: synthesis, biological and physicochemical properties” (J Med Chem, 2009).
